# Laboratory results as given in PubChem BioAssay AID552 (SRMLSC, 2006).
# In all, about 20,000 compounds went through this assay and about 10 (0.05%) were called active. Cut-off read from the data, not from the text of the source: active = inhibition above about 40%; inactive = the rest. The full list was thinned out, with actives kept by preference. Where a SMILES comes first, the peptide text is derived from it. [ ]: non-standard residue; d: D form. ξ: configuration not given here. ξV = CC(C)C(N)C(=O)O
# Assay: antibacterial activity on E. coli BW25113 – strain BW25113 wild type, absorbance readout, primary screen (AID 552);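 note: bacteria exposed to compound for 20 hours at 37 °C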
# Conditions: E. coli BW25113 growth inhibition, OD600; at 10 µM; hits give high values
# Outline: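 System: bacterial strain in a whole-cell growth screen; medium: LB broth with 50 µg/mL kanamycin; detection: absorbance at 615 nm; schedule: 20 h exposure, 37 °C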
row,Compound,inhibition
1,COC(=O)c1cc(C(=O)OC)cc(N2C(=O)CC(N3CCN(c4ccccc4)CC3)C2=O)c1 (stereo not given),-20% (inactive)
2,CC1(C)C(=O)Nc2ccccc2N1C(=O)COC(=O)Cn1cnc2ccccc2c1=O,-1.7% (inactive)
3,CC(=O)NC(C(=O)NCC(N)=O)C(C)C (stereo not given) (Ac-[ξV]-Gly-NH2),7.41% (inactive)
4,CCOC(=O)C1CCN(C(=O)Cn2cc(C#N)c3ccccc32)CC1,6.78% (inactive)
5,Cc1occc1C(=O)Nc1nnc(C2CCCCC2)s1,0.21% (inactive)
6,COc1ccccc1C(=O)n1nc(-c2ccccc2)nc1N,-5.43% (inactive)
7,Cc1onc(-c2ccccc2)c1C(=O)N1CCOCC1,16.2% (inactive)
8,CC1CCCC(N2CCN(C(=O)c3ccc(F)cc3)CC2)C1 (stereo not given),8.12% (inactive)
9,COc1cc(-c2nc(S(=O)(=O)c3ccc(Cl)cc3)c(N(C)C)o2)cc(OC)c1OC,-0.36% (inactive)
10,Cc1ccc(S(=O)(=O)NCc2nc3ccccc3c(=O)n2N)cc1,-21.5% (inactive)
11,CC(=NCc1ccc2c(c1)OCO2)C1=C(O)c2ccccc2C1=O,5.88% (inactive)
12,Cc1cc2c(cc1C)NC(c1ccccn1)C1=C(CC(C)(C)CC1=O)N2 (stereo not given),-18.9% (inactive)
13,Cc1cc(C(F)(F)F)nn1CC(=O)N1CCCC1,3.35% (inactive)
14,Cc1nc(C)c(C(=O)Nc2ccc(C)c(F)c2)o1,-3.6% (inactive)
15,C/C(N)=C(\C#N)C(=O)NCCc1ccccn1,-3.41% (inactive)
16,CCCOc1ccc(NC(=O)C2CCCNC2=O)cc1 (stereo not given),-30.8% (inactive)
17,COc1ccc(S(=O)(=O)N2CCOCC2)cc1C(=O)Nc1nc2ccccc2s1,4.62% (inactive)
18,Cc1cc(C)nc(NC2=NCC(=O)N2c2ccc(Cl)cc2)n1,1.06% (inactive)
19,CCOC(=O)c1cc(NC(=O)SCC(=O)O)c(C)nc1C,-3.26% (inactive)
20,Cc1cc(C)c(C#N)c(SCc2[nH]nc3c2C(c2ccccc2)C(C#N)=C(N)O3)n1 (stereo not given),-3.73% (inactive)

row,Compound,inhibition
1,COc1ccc(CCNS(=O)(=O)c2ccc(C(=O)NCc3ccco3)cc2)cc1OC,8.04% (inactive)
2,O=C(O)C1CC=C(Cl)CC1C(=O)NCc1ccccc1 (stereo not given),-2.5% (inactive)
3,COc1ccc(OC)c(C(=O)c2ccc(C(=O)O)cc2)c1,-4.3% (inactive)
4,Cc1cc(C(=O)NCCCc2ccccc2)no1,-3.97% (inactive)
5,O=C(O)[C@@H]1CCCN1c1ncnc2sc3c(c12)CCC3,5% (inactive)
6,Cc1nonc1NC(=O)c1ccccc1Br,-2.2% (inactive)
7,CC1=C(C(=O)OC2CCCCC2)C(c2cccnc2)n2ncnc2N1 (stereo not given),-3.82% (inactive)
8,O=C1CSC(c2cccc(F)c2)N1c1ccccc1F (stereo not given),6.64% (inactive)
9,CCOc1ccc(Cn2nnc(C(=O)Nc3ccc(OC)cc3OC)c2N)cc1,1.62% (inactive)
10,CC1=C(C(=O)Nc2ccccc2)C(c2cccs2)C(C#N)=C(SCC#N)N1 (stereo not given),7.71% (inactive)
11,O=c1ccc2cc(S(=O)(=O)N3CCN(c4ccccc4)CC3)ccc2o1,-12.1% (inactive)
12,CCCCSc1nnc(-c2ccc(NC(=O)CC)cc2)n1C,-21.9% (inactive)
13,C=CCNC(=O)CSc1nc2sc(C)c(C)c2c(=O)[nH]1,-0.815% (inactive)
14,Cc1nn(CC(=O)Nc2ccc3c(c2)nc(CN2CCCCC2)n3C)c(=O)c2ccccc12,2.04% (inactive)
15,CC12CCC(C(=O)N3CCN(c4ncccn4)CC3)(c3nc4ccccc4nc31)C2(C)C (stereo not given),-25.6% (inactive)
16,CC(C(=O)N1CCOCC1)N1c2cccc3cccc(c23)S1(=O)=O (stereo not given),-6.66% (inactive)
17,CCC(=O)Nc1nc(OC)cc(OC)n1,-16.5% (inactive)
18,CC(=O)Nc1ccc(S(=O)(=O)Nc2cccc(NC(=O)C(C)(C)C)c2)cc1,-16.1% (inactive)
19,COCCCN1C(=O)C(=O)/C(=C(/O)c2ccc3c(c2)CC(C)O3)C1c1cccnc1 (stereo not given),-17.6% (inactive)
20,CCOC(=O)c1c(C)oc2ccc(OCC(=O)N(CC)CC)cc12,-3.67% (inactive)

row,Compound,inhibition
1,COCCCNC(=O)CSc1nc2ccc(N3CCOCC3)cc2c(=O)n1CCc1ccccc1,1.57% (inactive)
2,Cc1cc(C)c2c(n1)nn1c(N3CCN(c4cccc(Cl)c4)CC3)cc(C)nc21,-4.02% (inactive)
3,CC(C)COC(=O)C1C2C=CC3(CN(C(C)c4ccc(Br)cc4)C(=O)C13)O2 (stereo not given),15.3% (inactive)
4,COc1ccc(CC(=O)Nc2c3c(nn2-c2cccc(Cl)c2)CS(=O)C3)cc1 (stereo not given),13.4% (inactive)
5,CCOC(=O)CSc1nnc(CNC(=O)c2cccs2)n1-c1cc(OC)ccc1OC,6.52% (inactive)
6,CCN(Cc1nc2ccccc2c(=O)[nH]1)Cc1cc(=O)oc2cc(C)c(C)cc12,-2.52% (inactive)
7,CC(C)C[C@H](NC(=O)[C@@H]1O[C@H]1C(=O)O)C(=O)NCCCCN=C(N)N,-3.4% (inactive)
8,CCC1=C(C(=O)OC)C(c2cc(OC)ccc2OC)C(C#N)=C(N)O1 (stereo not given),-1.96% (inactive)
9,COCCCn1c(CCC(=O)O)ccc1-c1ccc(F)cc1,-9.43% (inactive)
10,Cc1ccc(C(=O)NCC2CCCO2)o1 (stereo not given),-6.23% (inactive)
11,COCCn1c(-c2ccc(OC)c(OC)c2)nc2ccccc21,-1.61% (inactive)
12,Cc1nnc2sc(-c3ccco3)nn12,-19.1% (inactive)
13,COCCn1c(C)cc(C(=O)CSc2ncnc3sc4c(c23)CCC4)c1C,2.06% (inactive)
14,CN1C(C)(C)CC(NC(=O)CCC(=O)NC2CC(C)(C)N(C)C(C)(C)C2)CC1(C)C,-21% (inactive)
15,Cc1ccc(C)c(S(=O)(=O)N2CC(=O)Nc3ccccc32)c1,-14.8% (inactive)
16,COc1ccccc1-c1nc(C(F)(F)F)c(OC)o1,-5.84% (inactive)
17,Cn1c(=O)c2c(ncn2CC(=O)N2CCN(c3ccccc3)CC2)n(C)c1=O,0.27% (inactive)
18,CCCn1c(C(O)c2cc(OC)ccc2OC)nc2ccccc21 (stereo not given),-24.6% (inactive)
19,O=C(Cn1nnc(-c2ccc(CN3CCOCC3)cc2)n1)NC1CCCCC1,-1.75% (inactive)
20,CC(Nc1nc(N2CCCC2)nc2ccccc12)c1ccccc1 (stereo not given),-5.16% (inactive)
